Sampled rows, rich in hits. Any-hit rate of the full collection: about 1.7%.
SR-BI uptake up: SR-BI HDL lipid transfer activation | CHO ldlA[mSR-BI] cells, DiI-HDL uptake fluorescence, 3 h; 100 = double the neutral-control signal | activation, % at 12.5 µM | 320,000 compounds, 0.096% hits;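 active = mean replicate activation of at least 60% and every replicate at or above 60%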;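 also: 0% = median plate neutral-control signal and 100% = twice that signal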
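system = CHO ldlA[mSR-BI] cells, LDL receptor-null, SR-BI overexpressing | medium = Ham's F12 with 0.5% BSA, HEPES 25 mM, pH 7.4 | probe or stimulus = DiI-HDL 10 µg/mL | compound dosing = single-point compound dose | incubation = compound exposure 3 h, 37 °C | technique = DiI fluorescence, bottom read | read-out = cell-associated DiI fluorescence as measure of HDL uptake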
C2C12 statin: suppression of simvastatin myotoxicity. C2C12 myotubes + simvastatin, ATP luminescence, 48 h; scaled: DMSO 0, geranylgeraniol control 100. rescue of ATP level, % at 7.49 µM. 330,000 compounds, 0.78% hits. AID 602340;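 active = mean ATP rescue above about 67%, or every replicate alone reaching that limit, limit read from the data, passing the limit was not always enough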;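 also: myotubes were challenged with 10 µM simvastatin during compound exposure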
Vif inh: HIV Vif inhibition; HEK293T cells, Vif self-association by quenched fluorescence, imaging, 24 h; inhibition, % at 7.49 µM; 340,000 compounds, 0.35% hits; AID 602346; in the data active = inhibition above about 50%, passing the limit was not always enough
SR-BI HDL uptake: inhibitors of mouse SR-BI mediated HDL lipid uptake. Q61009. ldlA[mSR-BI] CHO cells, DiI-HDL uptake fluorescence, 3 h. inhibition, % at 12.5 µM. 320,000 compounds, 0.96% hits. AID 488896;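 active = mean replicate inhibition of at least 70% and a set share of replicates each scoring 70 or more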;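 also: 0% = median of neutral control wells and 100% = median of positive control wells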
Target sequence (Q61009 whole entry, looked up): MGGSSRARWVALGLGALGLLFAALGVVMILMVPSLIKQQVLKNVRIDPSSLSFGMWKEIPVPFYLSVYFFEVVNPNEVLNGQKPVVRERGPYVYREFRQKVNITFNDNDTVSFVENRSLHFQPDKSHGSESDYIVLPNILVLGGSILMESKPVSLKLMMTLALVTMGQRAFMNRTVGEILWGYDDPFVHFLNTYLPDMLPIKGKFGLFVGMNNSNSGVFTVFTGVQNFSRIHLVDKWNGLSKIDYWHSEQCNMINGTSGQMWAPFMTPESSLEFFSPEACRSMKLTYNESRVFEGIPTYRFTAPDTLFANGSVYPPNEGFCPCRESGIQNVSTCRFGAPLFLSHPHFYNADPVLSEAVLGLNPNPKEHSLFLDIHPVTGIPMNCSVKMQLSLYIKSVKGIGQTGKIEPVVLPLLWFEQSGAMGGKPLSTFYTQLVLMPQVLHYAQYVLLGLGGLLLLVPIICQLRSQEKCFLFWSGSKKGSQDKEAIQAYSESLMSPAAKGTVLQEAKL
Active calls of the source: *; u = inconclusive; x = not tested or not shown.

SMILES	SR-BI uptake up	C2C12 statin	Vif inh	SR-BI HDL uptake
CN1CCN(S(=O)(=O)c2ccc3ccccc3c2)CC1	11	1	17	-11
O=C(NCc1ccc(F)cc1)C1CC(=O)N(CCc2ccccc2)C1 (configuration not stated)	18	2	3	-18
CN(C)S(=O)(=O)N1CCN(S(=O)(=O)N2CCOCC2)CC1	17	x	-3	-17
Cc1ccc(S(=O)(=O)NCC[C@@H]2CC[C@H](NC(=O)NC(C)C)[C@@H](CO)O2)cc1	x	20	x	x
CCN(CC)CC(O)Cn1c2ccccc2c2ccccc21 (configuration not stated)	x	10	-2	x
CC=Cc1ccc2n(c1=O)C[C@H]1[C@H](CO)[C@@H](C(=O)N3CCOCC3)N(CC3CC3)[C@@H]21 (mixture of isomers)	x	-4	x	x
C[C@H]1CN([C@@H](C)CO)C(=O)c2cccc(NC(=O)Nc3ccc(C(F)(F)F)cc3)c2O[C@@H]1CN(C)S(C)(=O)=O	x	-15	x	x
Cc1cc(C(F)(F)F)nn1CC(=O)NCc1ccco1	4	3	-10	-4
O=C(NNc1nc2ccc(Cl)cc2s1)c1cc(-c2cccs2)nc2ccccc12	-89	-81	21	89*
O=C(Nc1ccc(N2CCCC2)cc1)c1cccc(Cl)c1Cl	-79	-2	-4	79*
CN(C)C(=O)[C@H]1[C@H](CO)[C@H]2Cn3c(ccc(-c4cccc(F)c4)c3=O)[C@@H]1N2CCc1ccccc1	x	-4	x	x
Cc1c(NC(=O)c2cc(-c3cccs3)nc3ccccc23)c(=O)n(-c2ccccc2)n1C	-77	x	4	77*
C[C@@H]1CN([C@@H](C)CO)S(=O)(=O)c2ccc(-c3cccc(C#N)c3)cc2O[C@@H]1CN(C)C(=O)C1CC1	x	-28	x	x
O=C(Nc1ccc2oc(-c3ccncc3)nc2c1)c1ccc([N+](=O)[O-])o1	-51	145*	u	51
O=C(NC1Cc2ccccc2C1)[C@@H]1[C@@H](CO)[C@@H]2Cn3c(ccc(C4=CCCCC4)c3=O)[C@H]1N2CC1CC1	x	17	x	x
C[C@H]1CN([C@@H](C)CO)C(=O)c2cccc(NS(=O)(=O)c3ccc(F)cc3)c2O[C@H]1CN(C)Cc1ccncc1	x	14	x	x
CN1C(=O)C2(c3ccccc31)C1CCCC=C1C(C#N)=C(N)C2(C#N)C#N (configuration not stated)	-7	155*	2	7
CCOCCc1nnc(NC(=O)CCc2ccccc2)s1	11	x	11	-11
CC(=O)N1[C@H](CN(C(=O)c2ccccc2)C(C)C)[C@H](c2ccccc2)[C@@H]1CO	x	-13	x	x
Cc1ccc(Sc2c([N+](=O)[O-])c(=O)n(C)c3ccccc23)cc1	8	90*	1	-8
CCCN(C)C[C@@H]1OCCCC[C@@H](C)Oc2ccc(NS(=O)(=O)c3ccccc3)cc2C(=O)N([C@@H](C)CO)C[C@@H]1C	x	-18	x	x
O=C(N/N=C/c1ccc(O)c(O)c1O)/C(=C/c1ccc([N+](=O)[O-])cc1)NC(=O)c1ccccc1	-98	9	11	98*
COc1cc(OC)cc(-c2c(-c3cccs3)c3cc(-c4ccc(C(N)=O)cc4)ccc3n2C)c1	-54	0	112*	54
COc1ccc(S(=O)(=O)N2CCN(c3ccc4nnc(-c5ccccc5)n4n3)CC2)cc1	7	111*	3	-7
CO[C@@H]1CN(C)C(=O)c2ccc(NC(=O)C3CCCC3)cc2OC[C@H](C)N(C(C)=O)C[C@@H]1C	x	-9	x	x
SMILES	SR-BI uptake up	C2C12 statin	Vif inh	SR-BI HDL uptake
CCOC(=O)N1CCN(C(=O)Cc2ccsc2)CC1	-21	110*	16	21
CC(C)NC(=O)N(C)C[C@@H]1Oc2ccc(NS(=O)(=O)c3ccc(Cl)cc3)cc2C(=O)N([C@H](C)CO)C[C@H]1C	x	5	x	x
CCOc1cc(NC(=O)C2CC2)c(OCC)cc1NC(=O)c1ccccc1OCC	-72	-128	-10	72*
COc1ccccc1-c1ccc2c(c1)O[C@H](CN(C)C(=O)c1cccnc1)[C@H](C)CN([C@H](C)CO)S2(=O)=O	x	-8	x	x
CCOc1ccc(C(=O)Nc2cccc(-c3nc4cccnc4o3)c2)cc1Cl	-83	-4	13	83*
COc1ccc(/C=C(\NC(=O)c2ccccc2)C(=O)N/N=C/c2sccc2C)cc1	-48	x	-2	48
C[C@@H]1CN([C@H](C)CO)C(=O)c2cc(NC(=O)CCCN(C)C)ccc2O[C@@H]1CN(C)S(=O)(=O)c1ccccc1	x	32	x	x
Cc1cccc(NC(=O)C2CCCN(S(=O)(=O)c3cccc4nsnc34)C2)n1 (configuration not stated)	24	108*	-13	-24
CNC[C@H]1Oc2cc(C#CC3(O)CCCC3)ccc2S(=O)(=O)N([C@H](C)CO)C[C@@H]1C	x	-4	x	x
COC(=O)c1cc(C(=O)Nc2nc3ccccc3[nH]2)cc([N+](=O)[O-])c1	-80	2	-12	80*
CO[C@H]1CN(C)C(=O)c2ccc(NS(=O)(=O)c3ccccc3)cc2OC[C@H](C)NC[C@H]1C	x	-9	x	x
COc1ccc(C(=O)NNC(=O)c2cc3ccccc3cc2O)cc1	-115	x	-1	115*
CCc1ccc(NC(=O)c2ccc(OC)c([N+](=O)[O-])c2)cc1	-76	x	1	76*
CCCNC(=O)C(Cc1ccc(F)cc1)NC(=O)c1ccc(C#N)cc1 (configuration not stated)	-10	-8	-5	10
O=C(Nc1ccc2ccccc2c1)c1onc2c1CCCC2	-29	-22	10	29
C[C@@H]1CN([C@@H](C)CO)C(=O)c2cccc(NS(=O)(=O)c3cn(C)cn3)c2O[C@@H]1CN(C)C(=O)Nc1ccc2c(c1)OCO2	x	38	x	x
Nc1nc(-c2ccccc2)c(N=Nc2ccc(Cl)cc2)s1	-86	x	-8	86*
CCCNC(=O)N1C[C@@H](O)COC[C@@H]2O[C@H](CC(=O)O)CC[C@H]21	x	-18	x	x
CCN1CCN(c2nnc(-c3ccccc3)c3ccccc23)CC1	-4	-2	-5	4
CC1(C)CC(NC(=O)c2ccc(Cl)c(S(=O)(=O)N(Cc3ccccc3)c3ccccc3)c2)CC(C)(C)N1	97*	-24	8	-97
COc1ccc(C(=O)NNc2ccccc2)cc1	3	x	2	-3
CCOCCn1c(N2CCN(c3ccc(OC)cc3)CC2)nc2c1c(=O)[nH]c(=O)n2C	-13	103*	-13	13
CCN(CC)C(=O)c1sc2nc(-c3cccs3)cc(-c3cccs3)c2c1N	x	-24	83*	x
Cc1oc(C(C)(C)C)cc1C(=O)Nc1ccc2c(c1)OCCO2	-18	95*	0	18
CCOC(=O)c1c(Nc2ccc(Cl)cc2)sc(/C=C2\C=Nc3ccccc32)c1O	-91	-108	13	91*

Screening results (PubChem)
